Experimental findings from ChEMBL document CHEMBL3400126, “Benzo-fused lactams from a diversity-oriented synthesis (DOS) library as inhibitors of scavenger receptor BI (SR-BI)-mediated lipid uptake” (Bioorg Med Chem Lett, 2015) are described below.

≈ marks a conversion by molar mass, not a printed value. Calls of active or inactive are those of the source. The calls are words filed in the database; no cut-off is given here.

For data set [1], the target named is T1, Scavenger receptor class B member 1 (Mus musculus) (UniProt Q61009).
T1 sequence (whole entry): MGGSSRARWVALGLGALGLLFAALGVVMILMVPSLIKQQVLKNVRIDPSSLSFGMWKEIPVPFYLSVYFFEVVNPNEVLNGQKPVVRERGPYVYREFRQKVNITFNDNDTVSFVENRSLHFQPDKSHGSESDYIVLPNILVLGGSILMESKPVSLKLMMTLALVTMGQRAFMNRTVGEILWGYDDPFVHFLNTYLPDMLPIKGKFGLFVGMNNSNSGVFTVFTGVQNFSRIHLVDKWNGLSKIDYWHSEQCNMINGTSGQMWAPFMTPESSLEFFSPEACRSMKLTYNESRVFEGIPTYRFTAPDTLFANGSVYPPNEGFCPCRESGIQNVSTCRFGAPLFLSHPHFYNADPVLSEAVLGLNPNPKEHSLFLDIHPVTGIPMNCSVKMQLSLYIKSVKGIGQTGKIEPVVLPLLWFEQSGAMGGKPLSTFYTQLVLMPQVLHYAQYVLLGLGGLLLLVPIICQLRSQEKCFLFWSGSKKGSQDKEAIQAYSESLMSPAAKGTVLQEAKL
Nature of the data set: Inhibition of mouse SR-B1 overexpressed in CHO cells assessed as inhibition of receptor-mediated Alexa-594-labeled transferrin endocytosis up to 35 uM. It is filed as cell-based. The gist of the method: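 Receptor-mediated endocytosis in IdlA[mSR-BI] cells followed by uptake of Alexa-594-labeled transferrin, compound tested at concentrations up to 35 μM.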

Data set [2] deals with T2, Scavenger receptor class B member 1 (Mus musculus, UniProt Q61009).
T2 sequence (Q61009 whole entry): T1 sequence (whole entry)
Nature of the data set: Inhibition of mouse SR-B1 overexpressed in CHO cells assessed as inhibition of [3H]cholesteryl ester uptake into cells after 2 to 3 hrs by liquid scintillation counting. Format: cell-based. The essentials:
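IdlA[mSR-BI] cells exposed to HDL carrying [³H]-labeled cholesteryl oleate ester; cellular uptake of [³H]CE measured across a compound dilution series, IC₅₀ from dose-response curve.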

Data set [3] can be described thus: Stability in mouse liver microsomes assessed as compound remaining at 1 uM after 1 hr by UHPLC-MS analysis. It is filed as ADME. Conditions: read-out: Stability. The gist of the method:
(§1)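 Compound incubated 1 h with mouse or human liver microsomes; percent parent remaining determined.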
On the technique in general: Liver microsomes are a subcellular fraction often used to study metabolism.

In another data set the target is L-type calcium channel (Homo sapiens, UniProt O60840+Q01668+Q13698+Q13936). Kind of data set: Inhibition of L-type calcium channel (unknown origin) at 10 uM.
Data set [4] is described as follows: Stability in human plasma assessed as compound remaining at 5 uM after 5 hrs by UPLC-MS analysis. It is filed as ADME, cell-free. Conditions: read-out: Stability. The gist of the method: (§2)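 Compound incubated 5 h in human or mouse plasma; percent parent remaining determined.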
The subject of the next data set is CHO. Kind of data set: Cytotoxicity against CHO cells after 24 hrs by CellTiterGlo assay. Format: cell-based, Cricetulus griseus. Conditions: chinese hamster. The gist of the method:
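IdlA[mSR-BI] cells (CHO overexpressing mouse SR-BI) incubated with compound for 24 h; cellular ATP levels read by CellTiter-Glo luminescence.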
Background: In ATP-based viability assays light output follows the ATP content of the culture.

Data set [5] can be described thus: Stability in mouse plasma assessed as compound remaining at 5 uM after 5 hrs by UPLC-MS analysis. It is filed as ADME, cell-free. The conditions noted are these: read-out: Stability. The essentials:
as §2

A short description of data set [6]: Plasma protein binding in human at 5 uM after 5 hrs by equilibrium dialysis. Format: ADME, cell-free. The conditions noted are these: read-out: PPB (converted). The essentials:
(§3)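 Fraction bound to plasma proteins measured separately in human and mouse plasma.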
On the technique in general: In equilibrium dialysis free small molecules cross a membrane that holds back macromolecules.

A short description of data set [7]: Stability in human liver microsomes assessed as compound remaining at 1 uM after 1 hr by UHPLC-MS analysis. Format: ADME. The conditions noted are these: read-out: Stability. The essentials:
as §1

Data set [8] is described as follows: Plasma protein binding in mouse at 5 uM after 5 hrs by equilibrium dialysis. The conditions noted are these: read-out: PPB (converted). Format: ADME, cell-free. The gist of the method:
as §3

Data set [9] is described as follows: Aqueous solubility of the compound in PBS at pH 7.4 with 1 % DMSO after 24 hrs by UPLC-MS analysis. Conditions: PBS with 1% DMSO, pH 7.4. Format: physicochemical.
Data set [10] deals with T2, Scavenger receptor class B member 1. Kind of data set: Activity at mouse SR-B1 overexpressed in CHO cells assessed as enhancement of binding of ALexa-488-labeled HDL particles to cells after 3 hrs.

As usually defined, the inhibition is how much of the control response was suppressed. By IC50 is commonly meant the concentration needed to halve the response being measured. One may read the solubility as the concentration that dissolves in the medium under given conditions. A higher solubility goes with much dissolved substance. What is called EC50 is the midpoint of the concentration-response curve. Take `CC(C)NC(=O)Nc1ccc2c(c1)C(=O)N([C@H](C)CO)C[C@@H](C)[C@H](CN(C)S(=O)(=O)c1ccc(Cl)cc1)O2`: the inhibition entry in data set [1] was “inactive”. Further, the IC50 in [2] amounted to 250 nM. Also, the remaining at 1 h, 1 µM came to 25% in data set [3] and 10% in data set [7]. Besides, the inhibition at 10 µM at L-type calcium channel stood at 19%. The remaining at 5 h, 5 µM in [4] and in [5] was above 99% in each case. In addition, the Activity result in the data set with CHO was “Non-toxic”. In addition, the fraction unbound at 5 h, 5 µM in data set [6] is 0.055; in data set [8], 0.053. Also, the concentration in solution in [9] (solubility at 24 h) was 79 µM (≈ 44.8 µg/mL). The EC50 in [10] stood at 400 nM.
